Activity calls are given as the source filed them. No cut-off for these calls is given here.
Columns and labels:
A549 [1] = assay: Induction of apoptosis in human A549 cells assessed as necrotic cells at 60 nM after 12 hrs by Annexin-V FITC/propidium iodide staining based flow cytometric analysis (reference value: 1.28%); assay type: functional
A549 [2] = assay: Induction of apoptosis in human A549 cells assessed as early apoptotic cells at 30 nM after 12 hrs by Annexin-V FITC/propidium iodide staining based flow cytometric analysis (reference value: 0.32%); assay type: functional
A549 [3] = assay: Induction of apoptosis in human A549 cells assessed as early apoptotic cells at 60 nM after 12 hrs by Annexin-V FITC/propidium iodide staining based flow cytometric analysis (reference value: 0.32%); assay type: functional
A549 [4] = assay: Induction of apoptosis in human A549 cells assessed as necrotic cells at 90 nM after 12 hrs by Annexin-V FITC/propidium iodide staining based flow cytometric analysis (reference value: 1.28%); assay type: functional
A549 [5] = assay: Induction of apoptosis in human A549 cells assessed as increase in caspase3 expression by Western blot analysis; assay type: functional, cell-based
How it was run: (§1)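 A549 treated 30, 60 and 90 nM for 24 h; lysates normalized by BCA, 30 μg protein denatured in SDS buffer at 100 °C 8 min, SDS-PAGE, PVDF transfer, blocked in 5% milk/TBS-0.05% Tween 2 h, primary antibodies overnight at 4 °C, HRP anti-rabbit IgG 2 h, ECL detection; β-actin loading control.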

A549 [6] = assay: Induction of apoptosis in human A549 cells assessed as viable cells at 30 nM after 12 hrs by Annexin-V FITC/propidium iodide staining based flow cytometric analysis (reference value: 97.18%); assay type: functional; conditions: A549, 12 h, read-out: Activity
A549 [7] = assay: Induction of apoptosis in human A549 cells assessed as late apoptotic cells at 90 nM after 12 hrs by Annexin-V FITC/propidium iodide staining based flow cytometric analysis (reference value: 1.22%); assay type: functional
A549 [8] = assay: Induction of apoptosis in human A549 cells assessed as necrotic cells at 60 nM after 6 hrs by Annexin-V FITC/propidium iodide staining based flow cytometric analysis; assay type: functional
How it was run: (§2)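 Time-course: A549 (2×10^5 cells/well, grown overnight) exposed to 60 nM for 6, 12 or 24 h; untreated control. Cells trypsinized, washed in cold PBS, stained 15 min with Annexin V-FITC in binding buffer, then PI, and read by flow cytometry; duplicate experiments.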

A549 [9] = assay: Induction of apoptosis in human A549 cells assessed as reduction in Bcl-2 expression at 30 to 90 nM by Western blot analysis
A549 [10] = assay: Cell cycle arrest in human A549 cells assessed as accumulation at G1 phase at 60 nM after 24 hrs by propidium iodide/RNase A staining-based flow cytometric analysis (reference value: 57.41%); assay type: functional
A549 [11] = assay: Cell cycle arrest in human A549 cells assessed as accumulation at G2 phase after 24 hrs by propidium iodide/RNase A staining-based flow cytometric analysis; assay type: functional
A549 [12] = assay: Induction of apoptosis in human A549 cells assessed as late apoptotic cells at 60 nM after 24 hrs by Annexin-V FITC/propidium iodide staining based flow cytometric analysis; assay type: functional; how it was run: as §2
A549 [13] = assay: Induction of apoptosis in human A549 cells assessed as early apoptotic cells at 90 nM after 12 hrs by Annexin-V FITC/propidium iodide staining based flow cytometric analysis (reference value: 0.32%); assay type: functional
A549 [14] = assay: Induction of apoptosis in human A549 cells assessed as early apoptotic cells at 60 nM after 6 hrs by Annexin-V FITC/propidium iodide staining based flow cytometric analysis; assay type: functional; how it was run: as §2
A549 [15] = assay: Cell cycle arrest in human A549 cells assessed as accumulation at S phase at 90 nM after 24 hrs by propidium iodide/RNase A staining-based flow cytometric analysis (reference value: 12.57%); assay type: functional
A549 [16] = assay: Cell cycle arrest in human A549 cells assessed as accumulation at G1 phase at 30 nM after 24 hrs by propidium iodide/RNase A staining-based flow cytometric analysis (reference value: 57.41%); assay type: functional
A-375 = assay: Antiproliferative activity against human A375 cells assessed as reduction in cell viability measured after 72 hrs by MTT assay; assay type: functional, cell-based; conditions: A-375, 72 h
How it was run: (§3)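 Cells seeded at 5×10^3 per well and cultured overnight, then exposed for 72 h at 37 °C to six concentrations from 10 µM down to 0.0001 µM (from 10 mM DMSO stock diluted in medium; vehicle 1% DMSO in PBS). MTT at 0.5 mg/mL was added for 4 h, formazan dissolved in DMSO, and A570 read. IC50 given as mean ± SD of three independent experiments.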

A549 [17] = assay: Induction of apoptosis in human A549 cells assessed as late apoptotic cells at 60 nM after 12 hrs by Annexin-V FITC/propidium iodide staining based flow cytometric analysis (reference value: 1.22%); assay type: functional
A549 [18] = assay: Induction of apoptosis in human A549 cells assessed as viable cells at 60 nM after 12 hrs by Annexin-V FITC/propidium iodide staining based flow cytometric analysis (reference value: 97.18%); assay type: functional; conditions: A549, 12 h, read-out: Activity
A549 [19] = assay: Induction of apoptosis in human A549 cells assessed as viable cells at 60 nM after 24 hrs by Annexin-V FITC/propidium iodide staining based flow cytometric analysis; assay type: functional; conditions: A549, 24 h, read-out: Activity; how it was run: as §2
SH-SY5Y = assay: Antiproliferative activity against human SH-SY5Y cells assessed as reduction in cell viability measured after 72 hrs by MTT assay; assay type: functional, cell-based; how it was run: as §3
A549 [20] = assay: Cell cycle arrest in human A549 cells assessed as accumulation at G2 phase at 60 nM after 24 hrs by propidium iodide/RNase A staining-based flow cytometric analysis (reference value: 30.02%); assay type: functional
A549 [21] = assay: Induction of apoptosis in human A549 cells assessed as viable cells at 60 nM after 6 hrs by Annexin-V FITC/propidium iodide staining based flow cytometric analysis; assay type: functional; conditions: A549, 6 h, read-out: Activity; how it was run: as §2
A549 [22] = assay: Cell cycle arrest in human A549 cells assessed as accumulation at G1 phase at 90 nM after 24 hrs by propidium iodide/RNase A staining-based flow cytometric analysis (reference value: 57.41%); assay type: functional
A549 [23] = assay: Induction of apoptosis in human A549 cells at 60 nM by Annexin-V FITC/propidium iodide staining based flow cytometric analysis; assay type: functional, cell-based; conditions: TDE = time-dependent effect
A549 [24] = assay: Induction of apoptosis in human A549 cells assessed as nuclear fragmentation at 90 nM after 24 hrs by […] staining-based confocal laser scanning microscopic analysis; assay type: functional, cell-based
How it was run: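 A549 exposed to 30, 60 and 90 nM for 24 h, stained with Hoechst 33342, imaged by confocal laser scanning microscopy; strongly blue-fluorescent nuclei scored as apoptotic.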

MCF7 = assay: Antiproliferative activity against human MCF7 cells assessed as reduction in cell viability measured after 72 hrs by MTT assay; assay type: functional, cell-based; conditions: MCF7, 72 h; how it was run: as §3
A549 [25] = assay: Induction of apoptosis in human A549 cells after 12 hrs by Annexin-V FITC/propidium iodide staining based flow cytometric analysis; assay type: functional, cell-based
A549 [26] = assay: Induction of apoptosis in human A549 cells assessed as late apoptotic cells at 30 nM after 12 hrs by Annexin-V FITC/propidium iodide staining based flow cytometric analysis (reference value: 1.22%); assay type: functional
A549 [27] = assay: Induction of apoptosis in human A549 cells assessed as increase in Bax protein expression by Western blot analysis; assay type: functional, cell-based; how it was run: as §1

COc1cc(C[C@H]2NC(=O)[C@H](C(C)C)N(C)C(=O)/C(C)=C/C[C@@H](OC)/C(C)=C/C=C/[C@@H](C)[C@@H](c3ccccc3)OC(=O)[C@H](C(C)C)NC2=O)ccc1O
Activity (A549 [1]): 10.19%
Activity (A549 [2]): 1.21%
Activity (A549 [3]): 3.55%
Activity (A549 [4]): 12.85%
Activity (A549 [5]): Dose-dependent effect
viability at 0.03 µM (A549 [6]): 75.3%
Activity (A549 [7]): 28.22%
Activity (A549 [8]): 2.3%
Activity (A549 [9]): Active
Activity (A549 [10]): 44.44%
Activity (A549 [11]): Dose-dependent effect
Activity (A549 [12]): 29.03%
Activity (A549 [13]): 3.55%
Activity (A549 [14]): 0.34%
Activity (A549 [15]): 4.46%
Activity (A549 [16]): 49.14%
IC50 (A-375): 4.3 nM
Activity (A549 [17]): 20.03%
viability at 0.06 µM (A549 [18]): 66.2%
viability at 0.06 µM (A549 [19]): 54.4%
IC50 (SH-SY5Y): 9.6 nM
Activity (A549 [20]): 40.8%
viability at 0.06 µM (A549 [21]): 92.3%
Activity (A549 [22]): 37.81%
Activity (A549 [23]): Tde
Activity (A549 [24]): Active
IC50 (MCF7): 15 nM
Activity (A549 [25]): Dose-dependent effect
Activity (A549 [26]): 13.6%
Activity (A549 [27]): Dose-dependent effect

Reference: ChEMBL document CHEMBL4346669, “Novel nannocystin A analogues as anticancer therapeutics: Synthesis, biological evaluations and structure-activity relationship studies” (Eur J Med Chem, 2019)
